Assay results as given in ChEMBL document CHEMBL1165943, “Design and synthesis of new anticancer pyrimidines with multiple-kinase inhibitory effect” (Bioorg Med Chem, 2010).

Experiments:
[1] = tested on: NCI-H460; experiment: Growth inhibition of human NCI-H460 cells after 48 hrs by sulforhodamine B assay; assay type: functional, cell-based; conditions: NCI-H460, 48 h; for CC50: read-out: LC50 (the source's name)
Summary of the method: (§1)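 Cells grown in RPMI 1640 with 5% FBS and 2 mM L-glutamine, seeded at 5,000–40,000 cells/well according to doubling time. After 24 h, time-zero plates are TCA-fixed. Five concentrations (10-fold or ½log dilutions, DMSO stocks) are applied for 48 h at 37 °C, 5% CO₂. Cells are TCA-fixed, SRB-stained and read at 515 nm. IC₅₀ is taken from [(Ti−Tz)/(C−Tz)]×100 = 50.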

[2] = tested on: M14; experiment: Cytotoxicity against human M14 cells assessed as cell growth at 1 uM after 48 hrs by sulforhodamine B assay; assay type: functional; conditions: M14, 48 h, read-out: Activity
[3] = tested on: HL-60(TB); experiment: Cytotoxicity against human HL-60(TB) cells assessed as cell growth at 0.01 uM after 48 hrs by sulforhodamine B assay; assay type: functional; conditions: HL-60, 48 h, read-out: Activity
Summary of the method: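 Five-concentration HL-60(TB) test in RPMI 1640 with 5% FBS and 2 mM L-glutamine. Cells are plated at 5,000–40,000/well and a TCA-fixed time-zero plate is read at drug addition after 24 h. Drug is dissolved in DMSO and given as five 10-fold or ½log dilutions for 48 h at 37 °C, 5% CO2. Settled cells are fixed with TCA, stained with SRB and read at 515 nm.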

[4] = tested on: MOLT-4; experiment: Cytotoxicity against human MOLT4 cells assessed as cell growth at 0.001 uM after 48 hrs by sulforhodamine B assay; assay type: functional; conditions: MOLT-4, 48 h, read-out: Activity
[5] = tested on: SNB-19; experiment: Cytotoxicity against human SNB19 cells assessed as cell growth at 0.01 uM after 48 hrs by sulforhodamine B assay; assay type: functional; conditions: SNB-19, 48 h, read-out: Activity
[6] = tested on: HCT-15; experiment: Cytotoxicity against human HCT15 cells assessed as cell growth at 10 uM after 48 hrs by sulforhodamine B assay; assay type: functional; conditions: HCT-15, 48 h, read-out: Activity
[7] = tested on: 786-0; experiment: Cytotoxicity against human 786-0 cells assessed as cell growth at 0.001 uM after 48 hrs by sulforhodamine B assay; assay type: functional; conditions: 786-0, 48 h, read-out: Activity
Summary of the method: (§2)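 Cells grown in RPMI 1640 with 5% FBS and 2 mM L-glutamine, seeded at 5,000–40,000 cells/well by doubling time. Time-zero plates TCA-fixed after 24 h. Five concentrations (10-fold or half-log dilutions from DMSO stock) added; 48 h at 37 °C, 5% CO2. Cold TCA fixation (final 10%, 60 min, 4 °C), 0.4% SRB stain, dye solubilized in 10 mM trizma base, A515.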

[8] = tested on: IGROV-1; experiment: Cytotoxicity against human IGROV1 cells assessed as cell growth at 0.01 uM after 48 hrs by sulforhodamine B assay; assay type: functional; conditions: IGROV-1, 48 h, read-out: Activity
[9] = tested on: IGROV-1; experiment: Cytotoxicity against human IGROV1 cells assessed as cell growth at 10 uM after 48 hrs by sulforhodamine B assay; assay type: functional; conditions: IGROV-1, 48 h, read-out: Activity
[10] = tested on: IGROV-1; experiment: Cytotoxicity against human IGROV1 cells assessed as cell growth at 1 uM after 48 hrs by sulforhodamine B assay; assay type: functional; conditions: IGROV-1, 48 h, read-out: Activity
[11] = tested on: ACHN; experiment: Cytotoxicity against human ACHN cells assessed as cell growth at 0.01 uM after 48 hrs by sulforhodamine B assay; assay type: functional; conditions: read-out: Activity; summary of the method: as §2
[12] = tested on: UO-31; experiment: Cytotoxicity against human UO31 cells assessed as cell growth at 1 uM after 48 hrs by sulforhodamine B assay; assay type: functional; conditions: UO-31, 48 h, read-out: Activity
[13] = tested on: T47D; experiment: Cytotoxicity against human T47D cells assessed as cell growth at 0.01 uM after 48 hrs by sulforhodamine B assay; assay type: functional; conditions: read-out: Activity
[14] = tested on: U-251; experiment: Cytotoxicity against human U251 cells assessed as cell growth at 100 nM after 48 hrs by sulforhodamine B assay; assay type: functional; conditions: U-251, 48 h, read-out: Activity
[15] = Cytotoxicity against human Hs 578T cells assessed as cell growth at 100 nM after 48 hrs by sulforhodamine B assay; assay type: functional; conditions: read-out: Activity
[16] = tested on: U-251; experiment: Growth inhibition of human U251 cells after 48 hrs by sulforhodamine B assay; assay type: functional, cell-based; conditions: for CC50: read-out: LC50 (the source's name); summary of the method: as §1
[17] = tested on: NCI-H522; experiment: Growth inhibition of human NCI-H522 cells after 48 hrs by sulforhodamine B assay; assay type: functional, cell-based; conditions: NCI-H522, 48 h; for CC50: read-out: LC50 (the source's name); summary of the method: as §1
[18] = tested on: OVCAR-3; experiment: Cytotoxicity against human OVCAR-3 cells assessed as cell growth at 10 uM after 48 hrs by sulforhodamine B assay; assay type: functional; conditions: OVCAR-3, 48 h, read-out: Activity
[19] = tested on: SNB-19; experiment: Cytotoxicity against human SNB19 cells assessed as cell growth at 0.001 uM after 48 hrs by sulforhodamine B assay; assay type: functional; conditions: SNB-19, 48 h, read-out: Activity
[20] = tested on: UO-31; experiment: Cytotoxicity against human UO31 cells assessed as cell growth at 100 nM after 48 hrs by sulforhodamine B assay; assay type: functional; conditions: UO-31, 48 h, read-out: Activity
[21] = tested on: TK-10; experiment: Cytotoxicity against human TK10 cells assessed as cell growth at 100 nM after 48 hrs by sulforhodamine B assay; assay type: functional; conditions: TK-10, 48 h, read-out: Activity
[22] = tested on: TK-10; experiment: Growth inhibition of human TK10 cells after 48 hrs by sulforhodamine B assay; assay type: functional, cell-based; conditions: TK-10, 48 h; for CC50: read-out: LC50 (the source's name); summary of the method: as §1
[23] = tested on: SF-268; experiment: Cytotoxicity against human SF268 cells assessed as cell growth at 10 uM after 48 hrs by sulforhodamine B assay; assay type: functional; conditions: SF-268, 48 h, read-out: Activity
[24] = tested on: SK-MEL-5; experiment: Cytotoxicity against human SK-MEL-5 cells assessed as cell growth at 100 nM after 48 hrs by sulforhodamine B assay; assay type: functional; conditions: SK-MEL-5, 48 h, read-out: Activity
[25] = tested on: OVCAR-5; experiment: Cytotoxicity against human OVCAR5 cells assessed as cell growth at 1 uM after 48 hrs by sulforhodamine B assay; assay type: functional; conditions: OVCAR-5, 48 h, read-out: Activity
[26] = tested on: SK-OV-3; experiment: Cytotoxicity against human SKOV3 cells assessed as cell growth at 1 uM after 48 hrs by sulforhodamine B assay; assay type: functional; conditions: SK-OV-3, 48 h, read-out: Activity
[27] = tested on: EKVX; experiment: Growth inhibition of human EKVX cells after 48 hrs by sulforhodamine B assay; assay type: functional, cell-based; conditions: for CC50: read-out: LC50 (the source's name); summary of the method: as §1
[28] = tested on: HCT-116; experiment: Cytotoxicity against human HCT116 cells assessed as cell growth at 0.001 uM after 48 hrs by sulforhodamine B assay; assay type: functional; conditions: HCT-116, 48 h, read-out: Activity
[29] = tested on: ACHN; experiment: Cytotoxicity against human ACHN cells assessed as cell growth at 10 uM after 48 hrs by sulforhodamine B assay; assay type: functional; conditions: read-out: Activity; summary of the method: as §2
[30] = tested on: NCI-H460; experiment: Cytotoxicity against human NCI-H460 cells assessed as cell growth at 100 nM after 48 hrs by sulforhodamine B assay; assay type: functional; conditions: NCI-H460, 48 h, read-out: Activity
[31] = tested on: M14; experiment: Cytotoxicity against human M14 cells assessed as cell growth at 10 uM after 48 hrs by sulforhodamine B assay; assay type: functional; conditions: M14, 48 h, read-out: Activity

Question: What does the source list for CC(=O)c1ccccc1-c1ccc(-c2ccnc(NC(=O)Nc3cc(N4CCOCC4)cc(C(F)(F)F)c3)n2)cn1?
Answer: GI50 [1]: > 100 µM; IC50 [1]: > 100 µM; TGI [1]: > 100 µM; CC50 [1]: > 100 µM; growth at 1 µM [2]: 9%; growth at 0.01 µM [3]: 87%; growth at 0.001 µM [4]: 94%; growth at 0.01 µM [5]: 98%; growth at 10 µM [6]: 87%; growth at 0.001 µM [7]: 103%; growth at 0.01 µM [8]: 96%; growth at 10 µM [9]: 41%; growth at 1 µM [10]: 40%; growth at 0.01 µM [11]: 99%; growth at 1 µM [12]: 82%; growth at 0.01 µM [13]: 102%; growth at 0.1 µM [14]: 93%; growth at 0.1 µM [15]: 77%; TGI [16]: > 100 µM; GI50 ([16]; Homo sapiens, U-251, 48 h): 5.36 µM; IC50 ([16]; Homo sapiens, U-251, 48 h): 34.9 µM; CC50 ([16]; Homo sapiens, U-251, 48 h): > 100 µM; GI50 [17]: > 100 µM; IC50 [17]: 63.2 µM; TGI [17]: > 100 µM; CC50 [17]: > 100 µM; growth at 10 µM [18]: 51%; growth at 0.001 µM [19]: 98%; growth at 0.1 µM [20]: 80%; growth at 0.1 µM [21]: 100%; GI50 [22]: > 100 µM; IC50 [22]: 5.46 µM; TGI [22]: > 100 µM; CC50 [22]: > 100 µM; growth at 10 µM [23]: 44%; growth at 0.1 µM [24]: 84%; growth at 1 µM [25]: 96%; growth at 1 µM [26]: 48%; GI50 [27]: > 100 µM; IC50 [27]: > 100 µM; TGI [27]: > 100 µM; CC50 [27]: > 100 µM; growth at 0.001 µM [28]: 95%; growth at 10 µM [29]: 15%; growth at 0.1 µM [30]: 91%; growth at 10 µM [31]: 86%

Question: Which GI50 [1] does the source give for CC(=O)Nc1cccc(-c2ccc(-c3ccnc(NC(=O)Nc4cc(C(F)(F)F)cc(C(F)(F)F)c4)n3)cn2)c1.Cl here?
Answer: 2.06 µM

Question: What about the IC50 [1] of the same compound?
Answer: 2.06 µM

Question: And the TGI [1]?
Answer: 7.07 µM

Question: And the CC50 [1]?
Answer: 59.7 µM

Question: And the growth at 1 µM [2]?
Answer: -68%

Question: What about the growth at 0.01 µM [3] of the same compound?
Answer: 90%

Question: And the growth at 0.001 µM [4]?
Answer: 95%

Question: What about the growth at 0.01 µM [5] of the same compound?
Answer: 96%

Question: And the growth at 10 µM [6]?
Answer: -86%

Question: What about the growth at 0.001 µM [7] of the same compound?
Answer: 96%

Question: What about the growth at 0.01 µM [8] of the same compound?
Answer: 95%

Question: And the growth at 10 µM [9]?
Answer: -21%

Question: And the growth at 1 µM [10]?
Answer: -2%

Question: And the growth at 0.01 µM [11]?
Answer: 90%

Question: And the growth at 1 µM [12]?
Answer: 48%

Question: What about the growth at 0.01 µM [13] of the same compound?
Answer: 80%

Question: And the growth at 0.1 µM [14]?
Answer: 85%

Question: And the growth at 0.1 µM [15]?
Answer: 97%

Question: And the GI50 ([16]; Homo sapiens, U-251, 48 h)?
Answer: 2 µM

Question: And the IC50 ([16]; Homo sapiens, U-251, 48 h)?
Answer: 2 µM

Question: What about the TGI ([16]; Homo sapiens, U-251, 48 h) of the same compound?
Answer: 5.32 µM

Question: What about the CC50 ([16]; Homo sapiens, U-251, 48 h) of the same compound?
Answer: 18.9 µM

Question: And the GI50 [17]?
Answer: 1.71 µM

Question: What about the IC50 [17] of the same compound?
Answer: 1.71 µM

Question: What about the TGI [17] of the same compound?
Answer: 5.85 µM

Question: What about the CC50 [17] of the same compound?
Answer: 35.3 µM

Question: And the growth at 10 µM [18]?
Answer: 100%

Question: What about the growth at 0.001 µM [19] of the same compound?
Answer: 95%

Question: And the growth at 0.1 µM [20]?
Answer: 70%

Question: And the growth at 0.1 µM [21]?
Answer: 105%

Question: What about the GI50 [22] of the same compound?
Answer: 16.8 µM

Question: And the IC50 [22]?
Answer: 16.8 µM

Question: And the TGI [22]?
Answer: 39.8 µM

Question: And the CC50 [22]?
Answer: 94.1 µM

Question: And the growth at 10 µM [23]?
Answer: -50%

Question: What about the growth at 0.1 µM [24] of the same compound?
Answer: 73%

Question: What about the growth at 1 µM [25] of the same compound?
Answer: 62%

Question: And the growth at 1 µM [26]?
Answer: 65%

Question: What about the GI50 [27] of the same compound?
Answer: 1.44 µM

Question: And the IC50 [27]?
Answer: 1.44 µM

Question: What about the TGI [27] of the same compound?
Answer: 5.71 µM

Question: What about the CC50 [27] of the same compound?
Answer: > 100 µM

Question: And the growth at 0.001 µM [28]?
Answer: 92%

Question: What about the growth at 10 µM [29] of the same compound?
Answer: -84%

Question: And the growth at 0.1 µM [30]?
Answer: 79%

Question: What about the growth at 10 µM [31] of the same compound?
Answer: 100%
